Test results reported in ChEMBL document CHEMBL1137277, “Synthesis of highly substituted dibenzo[b,f]azocines and their evaluation as protein kinase inhibitors” (Bioorg Med Chem Lett, 2006).
Activity calls are given as the source filed them. The calls are words filed in the database; no cut-off is given here.

Assays:
[1] = molecular target: T1, cAMP-dependent protein kinase (PKA) (Homo sapiens, UniProt P22694+P17612+P22612); experiment: Inhibition of PKA-mediated phosphorylation of kemptide at 100 uM; assay type: protein assay
In short: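 PKA (41 µg/ml) with kemptide (10 µM) and compound at 100 µM in 40 mM Tris pH 7.5, 20 mM MgCl2, 0.1 mg/ml BSA; equilibrated 1 h. ATP added (1 µM); after 10 min, remaining ATP read by Kinase-Glo Plus luminescence. DMSO and no-kinase controls; means of two replicates.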

[2] = molecular target: Protein kinase C (PKC) (Homo sapiens) (UniProt O94806+P41743+P17252+P05129+Q05655+P05771+Q05513+Q02156+P24723+Q15139+Q04759); experiment: Inhibition of PKC-mediated phosphorylation of neurogranin at 100 uM; assay type: protein assay
In short: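 PKC (0.33 µg/ml), neurogranin (20 µM), compound 100 µM in 20 mM Tris pH 7.5, 10 mM MgCl2, 0.1 mg/ml BSA, 250 µM EGTA, 400 µM CaCl2 plus lipid activator (phosphatidylserine, […], CaCl2); 1 h equilibration. DMSO and no-kinase controls; duplicate means.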

[3] = molecular target: T1, cAMP-dependent protein kinase (PKA); experiment: Inhibition of PKA-mediated phosphorylation of kemptide

Row | Activity [1] | Activity [2] | IC50 [3] [µM] | Structure (SMILES)
1 | inactive | inactive |  | CCc1cccc2c1CNc1c(cccc1CCc1ccccc1)/C=C\2COc1cccc(Cl)c1
2 | inactive | inactive |  | CCc1cccc2c1CNc1c(cccc1CCc1ccccc1)/C=C\2COc1ccccc1
3 | inactive | inactive |  | CCc1cccc2c1CNc1c(cccc1CCc1ccccc1)/C=C\2COc1ccccc1OC
4 | inactive | inactive |  | CCc1cccc2c1CNc1c(cccc1CCc1ccccc1)/C=C\2COc1cccc(C(F)(F)F)c1
5 | inactive | inactive |  | CCc1cccc2c1CNc1c(cccc1CCc1ccccc1)/C=C\2COc1ccc([N+](=O)[O-])cc1
6 | inactive | inactive |  | CCc1cccc2c1CNc1c(cccc1CCc1ccccc1)/C=C\2COc1ccccc1Cl
7 | inactive | inactive |  | CCc1cccc2c1CNc1c(cccc1CCc1ccccc1)/C=C\2COc1cccc(C(=O)OC)c1
8 | inactive | inactive |  | CCc1cccc2c1CNc1c(cccc1CCc1ccccc1)/C=C\2COc1ccccc1C(=O)OC
9 |  | inactive | 122 | CCc1cccc2c1CNc1c(cccc1CCc1ccccc1)/C=C\2COc1ccccc1NC(C)=O
10 | inactive | inactive |  | CCc1cccc2c1CNc1c(cccc1CCc1ccccc1)/C=C\2COc1ccccc1C(F)(F)F
11 | inactive | inactive |  | CCc1cccc2c1CNc1c(cccc1CCc1ccccc1)/C=C\2COc1ccccc1[N+](=O)[O-]
12 | inactive | inactive |  | CCc1cccc2c1CNc1c(cccc1CCc1ccccc1)/C=C\2COc1cccc(F)c1
13 | inactive | inactive |  | CCc1cccc2c1CNc1c(cccc1CCc1ccccc1)/C=C\2COc1ccccc1F
14 | inactive | inactive |  | CCc1cccc2c1CNc1c(cccc1CCc1ccccc1)/C=C\2COc1ccc(C(=O)OC)cc1
15 | inactive | inactive |  | CCc1cccc2c1CNc1c(cccc1CCc1ccccc1)/C=C\2COc1ccc(F)cc1
16 | inactive | inactive |  | CCc1cccc2c1CNc1c(cccc1CCc1ccccc1)/C=C\2COc1cccc(OC)c1
17 | inactive | inactive |  | CCc1cccc2c1CNc1c(cccc1CCc1ccccc1)/C=C\2COc1ccc(Cl)cc1
18 | inactive | inactive |  | CCc1cccc2c1CNc1c(cccc1CCc1ccccc1)/C=C\2COc1ccc(OC)cc1
19 | inactive | inactive |  | CCc1cccc2c1CNc1c(cccc1CCc1ccccc1)/C=C\2COc1cccc([N+](=O)[O-])c1
